Measured values taken from ChEMBL document CHEMBL1125789, “Synthesis and selective class III antiarrhythmic activity of novel N-heteroaralkyl-substituted 1-(aryloxy)-2-propanolamine and related propylamine derivatives” (J Med Chem, 1991).

How the values were obtained:
Canis familiaris [1] = organism: Canis familiaris; assay: repolarization to reach -60mV, in canine Purkinje Fibers at a concentration of 3.0 uM at 1000 ms (simulating normal heart rate); format: functional, Canis lupus familiaris, Purkinje fiber
Procedure, shortened: (§1)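 Purkinje fiber bundles were stimulated with square-wave current pulses of 2.0 ms at twice threshold and equilibrated for at least 1 h, or until action potential parameters were steady. Each concentration was superfused for 45-60 min to reach steady state. Action potentials were recorded at four to six sites per fiber, under control and after drug.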

Canis familiaris [2] = organism: Canis familiaris; assay: Maximum rate of rise of the upstroke of transmembrane potential, in canine Purkinje Fibers at a concentration of 3.0 uM at 300 ms (simulating tachycardia); format: functional; set-up: unit not given here; conditions: Canis lupus familiaris, Purkinje fiber
Procedure, shortened: (§2)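 Isolated canine Purkinje fiber bundles were driven by square-wave pulses 2.0 ms long at 2× threshold and equilibrated ≥1 h to steady state. Each concentration was superfused 45–60 min before recording, and action potentials were sampled at 4–6 sites per fiber in control and after drug, giving Vmax and APD to −60 mV.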

Canis familiaris [3] = organism: Canis familiaris; assay: Maximum rate of rise of the upstroke of transmembrane potential, in canine Purkinje Fibers at a concentration of 3.0 uM at 1000 ms (simulating normal heart rate); format: functional; set-up: unit not given here; conditions: Canis lupus familiaris, Purkinje fiber; procedure, shortened: as §2
Canis familiaris [4] = organism: Canis familiaris; assay: Repolarization to reach -60mV, in canine Purkinje Fibers at a concentration of 3.0 uM at 300 ms (simulating tachycardia); format: functional, Canis lupus familiaris, Purkinje fiber; procedure, shortened: as §2
Canis familiaris [5] = organism: Canis familiaris; assay: Repolarization to reach -60mV, in canine Purkinje Fibers at a concentration of 0.10 uM at 300 ms (simulating tachycardia); format: functional, Canis lupus familiaris, Purkinje fiber; procedure, shortened: as §2
Canis familiaris [6] = organism: Canis familiaris; assay: repolarization to reach -60mV, in canine Purkinje Fibers at a concentration of 0.10 uM at 1000 ms (simulating normal heart rate); format: functional, Canis lupus familiaris, Purkinje fiber; procedure, shortened: as §1
Canis familiaris [7] = organism: Canis familiaris; assay: Maximum rate of rise of the upstroke of transmembrane potential, in canine Purkinje Fibers at a concentration of 0.10 uM at 300 ms (simulating tachycardia); format: functional; conditions: Canis lupus familiaris, Purkinje fiber; procedure, shortened: as §2
Canis familiaris [8] = organism: Canis familiaris; assay: Maximum rate of rise of the upstroke of transmembrane potential, in canine Purkinje Fibers at a concentration of 0.10 uM at 1000 ms (simulating normal heart rate); format: functional; conditions: Canis lupus familiaris, Purkinje fiber; procedure, shortened: as §2
Canis familiaris [9] = assay: Ventricular conduction time by the compound in open chest anesthetized dog, after iv administration at a dose of 5.0 mg/kg.; format: functional, Canis lupus familiaris, Heart; set-up: unit not given here
Procedure, shortened: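 Mongrel dogs were anesthetized with sodium pentobarbital (30 mg/kg iv, then 5 mg/kg per h), the chest opened, and the heart paced at BCL 300 ms. Compound was given iv or intraduodenally. Ventricular conduction time was taken as the interval between electrograms at the proximal and distal sites of the recording electrode array. 2-5 dogs per dose.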

Canis familiaris [10] = assay: Mean arterial pressure by the compound in open chest anesthetized dog, after iv administration at a dose of 5.0 mg/kg.; format: functional, Canis lupus familiaris, Artery; set-up: unit not given here
Procedure, shortened: (§3)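 Hemodynamics (heart rate, mean arterial pressure) recorded in pentobarbital-anesthetized (30 mg/kg iv, 5 mg/kg per h maintenance) open-chest mongrel dogs during the refractoriness study at BCL 300 ms. Readings were taken before and after iv or intraduodenal compound and expressed as change from control.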

Canis familiaris [11] = assay: Atrial effective refractory period by the compound in open chest anesthetized dog, after iv administration at a dose of 5.0 mg/kg.; format: functional, Canis lupus familiaris, Cardiac atrium; set-up: unit not given here
Procedure, shortened: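 Open-chest mongrel dogs under sodium pentobarbital anesthesia (30 mg/kg iv plus 5 mg/kg per h), paced at basic cycle length 300 ms. Atrial effective refractory period was determined by electrical stimulation before and after iv or intraduodenal compound and reported as change from control.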

Canis familiaris [12] = assay: Heart beat by the compound in open chest anesthetized dog, after iv administration at a dose of 5.0 mg/kg.; format: functional, Canis lupus familiaris; set-up: unit not given here; procedure, shortened: as §3
Canis familiaris [13] = assay: Ventricular effective refractory period by the compound in open chest anesthetized dog, after iv administration at a dose of 5.0 mg/kg.; format: functional, Canis lupus familiaris, Heart; set-up: unit not given here
Canis familiaris [14] = assay: Atrial conduction time by the compound in open chest anesthetized dog, after iv administration at a dose of 5.0 mg/kg.; format: functional, Canis lupus familiaris, Cardiac atrium; set-up: unit not given here
Procedure, shortened: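 Mongrel dogs anesthetized with sodium pentobarbital (30 mg/kg iv, then 5 mg/kg per h), chest opened, paced at BCL 300 ms. Atrial conduction time was taken as the interval between electrograms recorded at the proximal and distal sites of the atrial recording electrode array, before and after iv or intraduodenal dosing. Values are changes from control.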

Canis familiaris [15] = organism: Canis familiaris; assay: repolarization to reach -60mV, in canine Purkinje Fibers at a concentration of 1.0 uM at 1000 ms (simulating normal heart rate); format: functional, Canis lupus familiaris, Purkinje fiber; procedure, shortened: as §1
Canis familiaris [16] = organism: Canis familiaris; assay: Maximum rate of rise of the upstroke of transmembrane potential, in canine Purkinje Fibers at a concentration of 1.0 uM at 300 ms (simulating tachycardia); format: functional; set-up: unit not given here; conditions: Canis lupus familiaris, Purkinje fiber; procedure, shortened: as §2
Canis familiaris [17] = organism: Canis familiaris; assay: Repolarization to reach -60mV, in canine Purkinje Fibers at a concentration of 0.3 uM at 300 ms (simulating tachycardia); format: functional, Canis lupus familiaris, Purkinje fiber; procedure, shortened: as §2
Canis familiaris [18] = organism: Canis familiaris; assay: Maximum rate of rise of the upstroke of transmembrane potential, in canine Purkinje Fibers at a concentration of 0.3 uM at 1000 ms (simulating normal heart rate); format: functional; set-up: unit not given here; conditions: Canis lupus familiaris, Purkinje fiber; procedure, shortened: as §2
Canis familiaris [19] = organism: Canis familiaris; assay: Repolarization to reach -60mV, in canine Purkinje Fibers at a concentration of 1.0 uM at 300 ms (simulating tachycardia); format: functional, Canis lupus familiaris, Purkinje fiber; procedure, shortened: as §2
Canis familiaris [20] = organism: Canis familiaris; assay: Maximum rate of rise of the upstroke of transmembrane potential, in canine Purkinje Fibers at a concentration of 1.0 uM at 1000 ms (simulating normal heart rate); format: functional; set-up: unit not given here; conditions: Canis lupus familiaris, Purkinje fiber; procedure, shortened: as §2
Canis familiaris [21] = organism: Canis familiaris; assay: Maximum rate of rise of the upstroke of transmembrane potential, in canine Purkinje Fibers at a concentration of 0.3 uM at 300 ms (simulating tachycardia); format: functional; set-up: unit not given here; conditions: Canis lupus familiaris, Purkinje fiber; procedure, shortened: as §2
Canis familiaris [22] = organism: Canis familiaris; assay: repolarization to reach -60mV, in canine Purkinje Fibers at a concentration of 0.3 uM at 1000 ms (simulating normal heart rate); format: functional, Canis lupus familiaris, Purkinje fiber; procedure, shortened: as §1

| SMILES | APD (Canis familiaris [1]) | Vmax (Canis familiaris [2]) | Vmax (Canis familiaris [3]) | APD (Canis familiaris [4]) | also measured |
| --- | --- | --- | --- | --- | --- |
| CN(CCCOc1ccc(NS(C)(=O)=O)cc1)Cc1cnc2ccccc2n1 | 62% | -14 | -16 | 27% |  |
| Cc1nc2ccccc2nc1CN(C)CC(O)COc1ccc(-n2ccnc2)cc1 (centres undefined) | 69% | 10 | 13 | 24% |  |
| CN(Cc1ccc2cc(Cl)ccc2n1)CC(O)COc1ccc(NS(C)(=O)=O)cc1 (centres undefined) | 65% | -2 | 0 | 29% |  |
| CN(Cc1cc2ccccc2o1)CC(O)COc1ccc(NS(C)(=O)=O)cc1 (centres undefined) | 47% | 16 | 4 | 16% |  |
| Cn1c(N2CCN(CC(O)COc3ccc(NS(C)(=O)=O)cc3)CC2)nc2ccccc21 (centres undefined) | 83% | -9 | -3 | 21% |  |
| CN(Cc1ccc2ccccc2n1)CC(O)COc1ccc(C#N)cc1 (centres undefined) | 41% | 8 | 19 | 0% |  |
| CS(=O)(=O)Nc1ccc(OCCCN(Cc2ccc3cc(NS(C)(=O)=O)ccc3n2)C2CCCC2)cc1 |  |  |  |  | APD (Canis familiaris [5]): 13%; APD (Canis familiaris [6]): 30%; Vmax (Canis familiaris [7]): 8; Vmax (Canis familiaris [8]): 7 |
| CN(CCCOc1ccc(NS(C)(=O)=O)cc1)Cc1ccc2ccccc2n1 | 45% | 3 | 5 | 22% | VCT (Canis familiaris [9]): 1; MBP (Canis familiaris [10]): -11; AERP (Canis familiaris [11]): 52; HR (Canis familiaris [12]): -23; VERP (Canis familiaris [13]): 30; ACT (Canis familiaris [14]): -6 |
| CN(Cc1ccc2cc(F)ccc2n1)CC(O)COc1ccc(NS(C)(=O)=O)cc1 (centres undefined) | 55% | 8 | 11 | 22% | APD (Canis familiaris [15]): 50%; Vmax (Canis familiaris [16]): 4; APD (Canis familiaris [17]): 12%; Vmax (Canis familiaris [18]): 3; APD (Canis familiaris [19]): 19%; Vmax (Canis familiaris [20]): 5; Vmax (Canis familiaris [21]): 3; APD (Canis familiaris [22]): 31% |
| CN(Cc1ccc2ccccc2n1)C[C@@H](O)COc1ccc(NS(C)(=O)=O)cc1 | 70% | -1 | 4 | 27% | APD (Canis familiaris [15]): 48%; Vmax (Canis familiaris [16]): -9; APD (Canis familiaris [17]): 12%; Vmax (Canis familiaris [18]): 9; APD (Canis familiaris [19]): 22%; Vmax (Canis familiaris [20]): 6; Vmax (Canis familiaris [21]): -4; APD (Canis familiaris [22]): 25% |
| O=[N+]([O-])c1ccc(OCC(O)CN2CCN(c3ccccn3)CC2)cc1 (centres undefined) | 29% | -19 | 8 | 15% | VCT (Canis familiaris [9]): -7; MBP (Canis familiaris [10]): -33; AERP (Canis familiaris [11]): 69; HR (Canis familiaris [12]): -33; VERP (Canis familiaris [13]): 25; ACT (Canis familiaris [14]): 16 |
| CN(Cc1ccc2cc(NS(C)(=O)=O)ccc2n1)CC(O)COc1ccc(NS(C)(=O)=O)cc1 (centres undefined) | 66% | -1 | -6 | 18% | APD (Canis familiaris [15]): 55%; Vmax (Canis familiaris [16]): -4; APD (Canis familiaris [17]): 13%; Vmax (Canis familiaris [18]): -12; APD (Canis familiaris [19]): 17%; Vmax (Canis familiaris [20]): -10; Vmax (Canis familiaris [21]): -2; APD (Canis familiaris [22]): 42% |
